Measles CPE – protection of cells from measles virus; 140,000 compounds, 1.5% hits; Measles virus-infected cells, CPE protection, absorbance; protection (pct of control), % at 4 µM; in the data active = protection mostly above about 24%, no sharp cut-off; inactive = mostly below about 26%
Yeast growth inh – yeast BB579 growth reduction in restrictive medium. S. cerevisiae BB579 growth, OD615, 48 h. 140,000 compounds, 0.51% hits. AID 804. inhibition, % at 10 µM;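 active = inhibition above a set limit, 3 SD over the mean compound inhibition, cut at about 44% in these data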
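Test system: S. cerevisiae DeaD strain BB579 yeast; Medium: restrictive CSMM-D medium; Compound: one dose, 10 µM compound with 0.25% DMSO; Incubation: 4 h cell preincubation, 48 h compound exposure, 30 °C humidified; Signal: OD at 615 nm; Benchmarks: amphotericin B at 10 µg/mL as positive control.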
Yeast lifespan up – extends the lifespan of yeast; S. cerevisiae growth with nicotinamide, OD615; deaD strain in restrictive glucose medium; inhibition of the nicotinamide effect, % at 10 µM; 130,000 compounds, 0.68% hits;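 active = inhibition above a set limit, placed 3 SD over the median of all compounds, cut at about 26% in these data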;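 also: 0% = nicotinamide-treated wells and 100% = cells grown without nicotinamide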
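assay system = DeaD-strain S. cerevisiae | measured by = absorbance at 615 nm | probe or stimulus = nicotinamide 1.5 mM | buffer or medium = CSMM-D glucose medium, restrictive | times = 48 h at 30 °C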
WT yeast gro inh – growth inhibition of WT yeast, mitochondrial fusion screen. mitochondrial fusion phenotypic screen, WT strain. inhibition, % at 10 µM. 190,000 compounds, 2.1% hits; in the data active = inhibition above about 58%; tested in S. cerevisiae
DAT uptake mod – human DAT dopamine uptake with cocaine, either direction. LLC-PK1 hDAT cells, [14C]-dopamine uptake with cocaine IC80; actives deviate in either direction. AID 449768. 110,000 compounds, 1.3% hits. B-score at 10 µM;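 active = Z score or B-score, a plate-position-corrected score, falls beyond the plate's 99.7% confidence bounds, in either direction; inactive = both scores lie inside the 99.7% bounds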;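 also: scored against the spread of the other compound wells on the same plate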
Target sequence (Q01959 whole entry, looked up): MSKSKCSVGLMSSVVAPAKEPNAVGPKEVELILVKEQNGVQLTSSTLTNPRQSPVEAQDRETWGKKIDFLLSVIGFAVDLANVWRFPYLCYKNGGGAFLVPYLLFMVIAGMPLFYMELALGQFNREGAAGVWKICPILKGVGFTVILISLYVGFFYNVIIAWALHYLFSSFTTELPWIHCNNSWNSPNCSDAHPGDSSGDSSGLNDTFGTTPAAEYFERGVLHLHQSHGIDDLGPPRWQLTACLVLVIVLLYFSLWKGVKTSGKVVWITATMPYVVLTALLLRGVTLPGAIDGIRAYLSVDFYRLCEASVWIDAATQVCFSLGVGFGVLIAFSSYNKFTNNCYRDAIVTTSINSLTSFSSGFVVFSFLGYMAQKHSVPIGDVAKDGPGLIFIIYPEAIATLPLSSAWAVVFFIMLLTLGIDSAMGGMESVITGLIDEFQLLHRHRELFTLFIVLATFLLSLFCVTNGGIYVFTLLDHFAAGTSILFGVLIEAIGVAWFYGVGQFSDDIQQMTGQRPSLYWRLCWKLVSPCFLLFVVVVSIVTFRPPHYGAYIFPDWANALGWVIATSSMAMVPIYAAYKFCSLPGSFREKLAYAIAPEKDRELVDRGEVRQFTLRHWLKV
RAM network inh – yeast RAM network inhibition | S. cerevisiae dse1pr::URA3 reporter, 5-FOA growth OD615, 2 d; analog-sensitive cbk1-as2 kinase mutant strain | inhibition, % at 50 µM | 190,000 compounds, 1.8% hits | AID 868;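 active = inhibition above a set limit, 3 SD over mean compound inhibition, cut at about 8.4% in these data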;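 also: 0% = DMSO-only wells with no growth and 100% = 10 µM 1-NA-PP1 full growth; inhibition rescues growth on 5-FOA so higher OD means more RAM inhibition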
Active calls of the source: *. Only some compounds are listed: those with a hit (about 6.1% of all), similar ones and a draw of the others.

CCCOC(=O)CN1C(=O)c2ccccc2C1=O was read as Measles CPE 20*, Yeast growth inh -1, Yeast lifespan up -20, WT yeast gro inh 79*, DAT uptake mod -0.31 and RAM network inh 2.
Screening O=[N+]([O-])c1cc(S(=O)(=O)C(F)(F)F)ccc1Sc1nc2ccccc2[nH]1 returned Measles CPE 5, Yeast growth inh -54, Yeast lifespan up 39*, WT yeast gro inh 43, DAT uptake mod 0.056 and RAM network inh 6.
Screening COc1ccc(C(=O)c2coc3ccc(O)c(CN4CCCC4)c23)cc1 returned Measles CPE 17, Yeast growth inh -12, Yeast lifespan up 6, WT yeast gro inh -4, DAT uptake mod -0.088 and RAM network inh 3.
Screening CCOC(=O)C1CCN(c2c(C(=O)c3ccccc3)cnc3ccc(Cl)cc23)CC1 returned WT yeast gro inh 75*, DAT uptake mod 0.39 and RAM network inh 1.
CC1(C)CC(c2nc(-c3ccc(Cl)cc3)cs2)CCS1 (stereo unspecified) was read as Measles CPE 28, Yeast growth inh -21, Yeast lifespan up -13, WT yeast gro inh 66*, DAT uptake mod -0.75 and RAM network inh 2.
CCCCN1C(=O)/C(=C/C=C2\Oc3ccccc3N2CC)SC1=S was read as WT yeast gro inh 10 and RAM network inh 6.
Screening Cc1noc(C)c1CSc1nnc(-c2c[nH]c3ccccc23)n1-c1ccc(Cl)cc1 returned Measles CPE 9, Yeast growth inh -32, Yeast lifespan up -1, WT yeast gro inh 9, DAT uptake mod -0.028 and RAM network inh 9.4*.
`CC(C)COc1ccc(C(=O)NCc2ccco2)cc1` gave Measles CPE 3, Yeast growth inh -41, Yeast lifespan up -13, WT yeast gro inh 13, DAT uptake mod -7.8* and RAM network inh 0.
Screening O=C(CCc1nnc(CCCc2ccccc2)o1)NCCCC1CCCC1 returned WT yeast gro inh 39 and RAM network inh -1.
Screening CNC(=S)N1N=C(c2ccccc2)CC1c1ccccc1Cl (stereo unspecified) returned WT yeast gro inh 10 and RAM network inh 4.
For CCC1(C)OCC(Cn2c3ccccc3c3ccccc32)O1 (stereo unspecified) the results were Measles CPE 9, Yeast growth inh -12, WT yeast gro inh 61*, DAT uptake mod 0.093 and RAM network inh 0.
For Cc1cc(C)cc(NC(=O)Nc2ccc3c(c2)N(C)C(=O)CS3)c1 the results were Measles CPE 2, Yeast growth inh -35, Yeast lifespan up -6, WT yeast gro inh -8, DAT uptake mod -0.027 and RAM network inh 2.
`NC1=NC[C@H](Cc2ccc(O)cc2)N1CCCCC1CCCCC1` gave DAT uptake mod -4.1*.
CCC(=O)Nc1cccc(-c2csc(-c3ccccc3)n2)c1 was read as Measles CPE 6, Yeast growth inh -7, Yeast lifespan up -7, WT yeast gro inh 50 and RAM network inh 3.
Screening CCOC(=O)Cc1c(Sc2ccccc2)c2cc(C)ccc2n1C returned Measles CPE 6, Yeast growth inh 0, Yeast lifespan up 2, WT yeast gro inh 68* and RAM network inh 2.
Screening CCc1ccc(NC(=O)C2(c3ccccc3)CC2(Cl)Cl)cc1 (stereo unspecified) returned Measles CPE 5, Yeast growth inh -34, Yeast lifespan up 23, WT yeast gro inh 17, DAT uptake mod -0.94 and RAM network inh 8.5*.
For COCCNc1ncnc2c1cnn2-c1ccc(Cl)cc1 the results were Measles CPE 2, Yeast growth inh -10, Yeast lifespan up -8, WT yeast gro inh 1, DAT uptake mod 0.27 and RAM network inh 0.
Screening CC1(C)COC(c2cccc(C3=NC(C)(C)CO3)n2)=N1 returned Measles CPE 8, Yeast growth inh -8, Yeast lifespan up 7, WT yeast gro inh -9 and RAM network inh 0.
For COc1ccc(C(=O)C[n+]2ccc3c(c2)nc(-c2cc(OC)c(OC)cc2OC)n3C)cc1 the results were Measles CPE 15, Yeast growth inh -6, Yeast lifespan up -3, WT yeast gro inh 0, DAT uptake mod -0.37 and RAM network inh 2.

Bioassay records as filed in PubChem BioAssay.
